These results are taken from ChEMBL document CHEMBL1772982, “In vitro and in vivo trypanocidal activity of flavonoids from Delphinium staphisagria against Chagas disease” (J Nat Prod, 2011).

Active and inactive are the calls of the source. Where only a bound is given, the exact number is not on record here.

The test system of series [1] is Trypanosoma cruzi. As to the kind of experiment: Antitrypanosomal activity against blood trypomastigote forms of Trypanosoma cruzi infected in BALB/c mouse assessed as decrease in anti-parasite antibodies level at 5 mg/kg, ip administered 7 days post infection once daily for 5 days measured after […] by ELISA relative to control. Also on record: dose 5 mg/kg. The format is functional, organism-based. Put shortly: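 Female BALB/c mice (6–8 weeks) were infected ip; groups of four received ip treatment days 7–12 post-infection. Sera taken on days 40 and 90 were diluted 1:100 and run in ELISA against excreted Fe-SOD antigen from epimastigotes, read at 490 nm. Cutoff was the mean of negative controls plus 3 SD. The change was taken as absorbance on day 90 minus day 40.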

Series [2] relates to Trypanosoma cruzi. As to the kind of experiment: Antitrypanosomal activity against blood trypomastigote forms of Trypanosoma cruzi infected in BALB/c mouse assessed as decrease in parasitemia at 5 mg/kg, ip administered 7 days post infection once daily for 5 days measured after 40 days post infection by […] relative to control. The format is functional. Also on record: scale not given: the % may be the effect or the level left. To be noted: route intraperitoneal. Put shortly:
(§1)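 Female BALB/c mice (6–8 weeks, five per group) were infected ip with 1 × 10^3 bloodstream forms and treated ip in saline on days 7–12 post-infection; controls received vehicle. Every two days, 5 μL tail blood was diluted 1:15 in citrate/lysis buffer (pH 7.2) and parasites counted in a Neubauer chamber. Decrease is relative to the untreated infected group.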

Series [3] has as its system Trypanosoma cruzi. As to the kind of experiment: Antitrypanosomal activity against metacyclic forms of Trypanosoma cruzi infected in vero cells assessed as inhibition of infection at IC25 concentration after 12 hrs. The format is functional. Put shortly:
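Vero cells were seeded at 1 × 10^5 per well on coverslips, grown 2 days, and infected with metacyclic forms at 10:1, with compounds at IC25 present for 12 h at 37 °C. After washing, cultures were grown 10 days. Methanol-fixed, Giemsa-stained cells (>100 per sample) were scored for percent infected and amastigotes per cell. Results are means of four determinations.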

The nature of series [4]: Selectivity index, ratio of IC50 for african green monkey Vero cells to IC50 for epimastigote form of Trypanosoma cruzi. The format is toxicity, cell-based. To be noted: Vero cells (versus epimastigote form of Trypanosoma cruzi), read-out: Ratio IC50.
For series [5], the system named is Trypanosoma cruzi. Briefly: Antitrypanosomal activity against Trypanosoma cruzi epimastigotes assessed as increase in vacuolization at IC25 concentration after 72 hrs by transmission electron microscopy. The format is functional, organism-based. The method, boiled down: (§2)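 Epimastigotes at 5 × 10^6 cells/mL were exposed to test compounds at their IC25 for 72 h. Morphology was assessed by transmission electron microscopy against untreated parasites.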

For series [6], the system named is Trypanosoma cruzi. As to the kind of experiment: Antitrypanosomal activity against metacyclic forms of Trypanosoma cruzi infected in vero cells assessed as decrease in trypomastigotes at IC25 concentration after 12 hrs. The format is functional. Also on record: scale not given: the % may be the effect or the level left. Put shortly: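 Vero cells were seeded at 1 × 10^5 per well on coverslips, grown 2 days, then infected with metacyclic forms at 10:1. Compounds at IC25 were added at infection for 12 h at 37 °C, 5% CO2, then washed out. Cultures were kept 10 days with medium renewed every 48 h. Trypomastigotes released into the medium were counted.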

In a further series the test system is Mus musculus. Briefly: Toxicity in BALB/c mouse assessed as mortality at 5 mg/kg, ip. The format is organism-based. To be noted: in vivo. Also on record: dose 5 mg/kg, route intraperitoneal.
Series [7] concerns Trypanosoma cruzi. As to the kind of experiment: Antitrypanosomal activity against epimastigote form of Trypanosoma cruzi assessed as inhibition of parasite growth. The format is functional, organism-based. The method, boiled down:
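Exponential-phase epimastigotes at 2 × 10^6 parasites/mL were exposed to 1, 10, 25, 50 and 100 μM compound in medium containing 0.01% DMSO. Parasites were counted by hemocytometer at 24, 48 and 72 h.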

Series [8] deals with Trypanosoma cruzi. Briefly: Antitrypanosomal activity against blood trypomastigote forms of Trypanosoma cruzi infected in BALB/c mouse assessed as decrease in parasitemia at 5 mg/kg, ip administered 7 days post infection once daily for 5 days measured on day 22 post infection by […] relative to control. The format is functional, organism-based. Also on record: dose 5 mg/kg. The method, boiled down:
as §1

The subject of series [9] is Trypanosoma cruzi. As to the kind of experiment: Antitrypanosomal activity against blood trypomastigote forms of Trypanosoma cruzi infected in BALB/c mouse assessed as mouse survival rate at 1 mg/kg, ip administered 7 days postinfection once daily for 5 days. The format is functional. Put shortly: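 T. cruzi Maracay strain; groups of five female BALB/c mice (6–8 weeks, 25–30 g) infected ip with 1 × 10³ bloodstream forms. Starting day 7 post-infection, ip dosing at 1 mg/kg/day in saline for five consecutive days; infected controls received vehicle. Mortality recorded over the study alongside parasitemia, which was counted every two days from tail blood in a Neubauer chamber.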

The test system of series [10] is Trypanosoma cruzi. Briefly: Antitrypanosomal activity against Trypanosoma cruzi epimastigotes assessed as shrinkage of the protozoa at IC25 concentration after 72 hrs by transmission electron microscopy. The format is functional, organism-based. Put shortly:
as §2

The subject of another series is Vero. Briefly: Cytotoxicity against african green monkey Vero cells assessed as cell viability after 72 hrs by FACS analysis. The following applies: Chlorocebus sabaeus. The format is cell-based. (In general: In flow cytometry, cells or beads pass a laser one at a time.)
For series [11], the system named is Trypanosoma cruzi. Briefly: Antitrypanosomal activity against Trypanosoma cruzi epimastigotes assessed as cytoplasmic membrane burst at IC25 concentration after 72 hrs by transmission electron microscopy. The format is functional, organism-based. Put shortly: as §2
Series [12] has as its system Trypanosoma cruzi. As to the kind of experiment: Antitrypanosomal activity against Trypanosoma cruzi epimastigotes assessed as undulating cytoplasm membrane at IC25 concentration after 72 hrs by transmission electron microscopy. The format is functional, organism-based. Put shortly:
as §2

Series [13] has as its system Trypanosoma cruzi. As to the kind of experiment: Antitrypanosomal activity against Trypanosoma cruzi epimastigotes assessed as star-shaped and wavy cytoplasm membrane at IC25 concentration after 72 hrs by transmission electron microscopy. The format is functional, organism-based. Put shortly:
as §2

The subject of series [14] is Trypanosoma cruzi. As to the kind of experiment: Antitrypanosomal activity against Trypanosoma cruzi epimastigotes assessed as dilated mitochondria at IC25 concentration after 72 hrs by transmission electron microscopy. The format is functional, organism-based. Put shortly: as §2

On to `C[C@H]1O[C@H](Oc2cc(O)c3c(=O)c(O[C@@H]4O[C@H](CO)[C@@H](O)[C@H](O)[C@H]4O)c(-c4ccc(O)c(O)c4)oc3c2)[C@@H](O)[C@@H](O)[C@@H]1O` [PETIOLAROSIDE], for which the result in the series on Trypanosoma cruzi [1], in the series with Trypanosoma cruzi [5], with Trypanosoma cruzi [8], with Trypanosoma cruzi [9] and in the series with Trypanosoma cruzi [10] was Active. In addition, the Activity in the series with Trypanosoma cruzi [2] was 23%; in the series with Trypanosoma cruzi [6] it was 72%; with Mus musculus, “Non-toxic”. In addition, the “inhibition (INH)” value in the series on Trypanosoma cruzi [3] stood at 68%. Also, the selectivity ratio in series [4] was above 33. Further, the IC50 – broadly, the midpoint of a concentration-inhibition curve – is 30.3 µM in the series on Trypanosoma cruzi [7] and above 1000 µM in the series with Vero.

As to `O=C(Cn1ccnc1[N+](=O)[O-])NCc1ccccc1` [BENZNIDAZOLE], in the series with Trypanosoma cruzi [3], the “inhibition (INH)” value amounted to 39%. The Activity in the series on Trypanosoma cruzi [6] is listed as 37%. In addition, the survival at 1 mg/kg in the series on Trypanosoma cruzi [9] (route intraperitoneal) stood at 80%.

On to `CC(=O)OC[C@H]1O[C@@H](Oc2cc(OC(C)=O)c3c(=O)c(O[C@@H]4O[C@H](COC(C)=O)[C@@H](OC(C)=O)[C@H](OC(C)=O)[C@H]4OC(C)=O)c(-c4ccc(OC(C)=O)cc4)oc3c2)[C@H](OC(C)=O)[C@@H](OC(C)=O)[C@@H]1OC(C)=O` [PAEONOSIDE DECAACETATE], for which the outcome with Trypanosoma cruzi [1], in the series on Trypanosoma cruzi [11], in the series with Trypanosoma cruzi [5], in the series on Trypanosoma cruzi [8], with Trypanosoma cruzi [12] and with Trypanosoma cruzi [9] was Active. The outcome in the series on Trypanosoma cruzi [13] and with Trypanosoma cruzi [10] was Active. The Activity in the series with Trypanosoma cruzi [2] is on record as 23%; in the series with Trypanosoma cruzi [6], 85%; in the series with Mus musculus, “Non-toxic”. Further, the “inhibition (INH)” value with Trypanosoma cruzi [3] was 82%. Moreover, the selectivity ratio in series [4] was above 58.1. The IC50 is 17.2 µM in the series on Trypanosoma cruzi [7] and above 1000 µM with Vero.

In the case of `O=c1c(O[C@@H]2O[C@H](CO)[C@@H](O)[C@H](O)[C@H]2O)c(-c2ccc(O)cc2)oc2cc(O)cc(O)c12` [ASTRAGALIN], the outcome in the series on Trypanosoma cruzi [1], in the series with Trypanosoma cruzi [11], with Trypanosoma cruzi [5], in the series on Trypanosoma cruzi [8], with Trypanosoma cruzi [12] and in the series on Trypanosoma cruzi [9] was Active. In addition, the result in the series on Trypanosoma cruzi [10] was Active. The Activity in the series on Trypanosoma cruzi [2] is 23%; with Trypanosoma cruzi [6], 65%; with Mus musculus, “Non-toxic”. Further, in the series on Trypanosoma cruzi [3], the “inhibition (INH)” value was determined as 64%. In addition, the selectivity ratio in [4] stood at 11.1. Also, the IC50 in the series on Trypanosoma cruzi [7] was found to be 15.7 µM; in the series with Vero, 174 µM.

With `CC(=O)O[C@H]1[C@H](Oc2c(-c3ccc(O)c(O)c3)oc3cc(O[C@H]4O[C@H](C)[C@@H](O)[C@H](O)[C@@H]4O)cc(O)c3c2=O)O[C@H](CO)[C@@H](O)[C@@H]1O`, the outcome in the series on Trypanosoma cruzi [1], in the series with Trypanosoma cruzi [5], with Trypanosoma cruzi [8], in the series with Trypanosoma cruzi [9] and in the series with Trypanosoma cruzi [10] was Active. In addition, the Activity in the series on Trypanosoma cruzi [2] is listed as 23%; with Trypanosoma cruzi [6], 58%; in the series with Mus musculus it was “Non-toxic”. Besides, in the series with Trypanosoma cruzi [3], the “inhibition (INH)” value stood at 65%. In addition, in [4], the selectivity ratio is above 36.6. Moreover, the figures for the IC50 in the series with Trypanosoma cruzi [7] and with Vero were 27.3 µM and above 1000 µM, respectively.

With `CC(=O)O[C@H]1[C@H](Oc2c(-c3ccc(O)cc3)oc3cc(O[C@@H]4O[C@H](CO)[C@@H](O)[C@H](O)[C@H]4O)cc(O)c3c2=O)O[C@H](CO)[C@@H](O)[C@@H]1O`, the outcome in the series on Trypanosoma cruzi [1], in the series on Trypanosoma cruzi [5], with Trypanosoma cruzi [8], in the series on Trypanosoma cruzi [9] and with Trypanosoma cruzi [10] was Active. The results for the Activity with Trypanosoma cruzi [2], with Trypanosoma cruzi [6] and in the series with Mus musculus were 23%, 77% and “Non-toxic”, respectively. In addition, the “inhibition (INH)” value in the series on Trypanosoma cruzi [3] was 85%. Besides, the selectivity ratio in series [4] is above 46.1. Also, the IC50 with Trypanosoma cruzi [7] was 21.7 µM; in the series on Vero, above 1000 µM.

With `CC(=O)O[C@H]1[C@H](Oc2c(-c3ccc(O)cc3)oc3cc(O)cc(O)c3c2=O)O[C@H](CO)[C@@H](O)[C@@H]1O`, the result with Trypanosoma cruzi [1], with Trypanosoma cruzi [14], with Trypanosoma cruzi [11], in the series on Trypanosoma cruzi [5], in the series with Trypanosoma cruzi [8] and in the series with Trypanosoma cruzi [12] was Active. The result with Trypanosoma cruzi [9] and with Trypanosoma cruzi [10] was Active. The Activity is 23% in the series with Trypanosoma cruzi [2], 78% in the series on Trypanosoma cruzi [6] and “Non-toxic” in the series on Mus musculus. The “inhibition (INH)” value in the series with Trypanosoma cruzi [3] worked out at 88%. Moreover, the selectivity ratio in series [4] came out at 45.2. Further, the IC50 in the series with Trypanosoma cruzi [7] amounted to 6.5 µM; with Vero, 294 µM.

Regarding `CC(=O)OC[C@H]1O[C@@H](Oc2c(-c3ccc(OC(C)=O)cc3)oc3cc(OC(C)=O)cc(OC(C)=O)c3c2=O)[C@H](OC(C)=O)[C@@H](OC(C)=O)[C@@H]1OC(C)=O` [ASTRAGALIN HEPTAACETATE], the outcome with Trypanosoma cruzi [1], with Trypanosoma cruzi [5], in the series on Trypanosoma cruzi [8], in the series on Trypanosoma cruzi [9] and in the series on Trypanosoma cruzi [10] was Active. Moreover, the Activity was 23% in the series with Trypanosoma cruzi [2], 95% in the series with Trypanosoma cruzi [6] and “Non-toxic” in the series on Mus musculus. Also, the “inhibition (INH)” value in the series on Trypanosoma cruzi [3] is recorded as 91%. Besides, the selectivity ratio in series [4] was 205. Besides, the half-maximal inhibitory concentration (IC50) was determined as 0.8 µM with Trypanosoma cruzi [7] and 164 µM in the series with Vero.
